Data: PMC8434796 (Glycobiology, 2021)
≈ marks a conversion by molar mass, not a printed value. Where “and” joins values, the source holds several entries; their conditions need not be identical. Equal values may be shown once.

Columns and labels:
HAS2 = assay: qPCR relative expression of HAS2 in NIH3T3 cells; assay type: cell-based, mouse
Summary of the method: (§1)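 Total RNA isolated with TRI reagent; concentration and quality checked by spectrophotometry and electrophoresis. Target mRNA quantified by SYBR Green real-time qPCR and normalized to GAPDH mRNA. Values are mean ± SD of three technical replicates.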

[1] = system: A2058 melanoma cells, MCF-7 and MDA-MB-361 breast, SKOV-3 ovarian and UT-SCC118 squamous carcinoma cells; conditions: incubation with 4MU; ref Kultti et al. 2009; cited from earlier work
B16F10 cells = conditions: 30 μM, ref Nagy et al. 2019; cited from earlier work
Hyal1 = assay: qPCR relative expression of Hyal1 in NIH3T3 cells; assay type: cell-based, mouse
Summary of the method: as §1

NIH3T3 cells [2] = assay: Microscopic evaluation; assay type: cell-based, mouse; conditions: 10 μM, 3 days, HABP staining, vs DMSO control
Summary of the method: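 NIH3T3 seeded at 2 × 10^4 cells/well; next day fresh medium with 10 μM test compound, 3 days. Fixed 10 min in 10% buffered formalin, avidin-biotin blocked, biotinylated HABP overnight at 4°C, then streptavidin-Alexa 488, Hoechst and phalloidin. Confocal 40× 5 × 5 mosaics; HA-positive area as % of total cell area. Three wells. Controls: 0.05% DMSO; hyaluronidase digest of untreated cells (1 mg/mL, 30 min, 37°C).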

[3] = system: CCl4 induced liver fibrosis; conditions: CCl4 treated animals; ref Andreichenko et al. 2019; cited from earlier work
endothelial cells = conditions: 0.6 μM, ref Nagy et al. 2010; cited from earlier work
[4] = system: CCl4 induced liver fibrosis; assay: CCl4-induced liver fibrosis in mice; assay type: in vivo; conditions: for Blood parameters, compound alone vs control group: mice treated by compound only, 600 mg/kg daily; for Hepatotoxicity of compound alone (AST/ALT): mice, daily dose of 600 mg/kg per os
HAS3 = assay: qPCR relative expression of HAS3 in NIH3T3 cells; assay type: cell-based, mouse
Summary of the method: as §1

NIH3T3 cells [5] = assay: Cell population doubling time; assay type: cell-based, mouse; conditions: 72 h; for Doubling time: control 21 h
Hyal2 = assay: qPCR relative expression of Hyal2 in NIH3T3 cells; assay type: cell-based, mouse
Summary of the method: as §1

[6] = system: hyaluronan synthase activity; conditions: plasma membrane preparations containing hyaluronan synthase activity; ref Nakamura et al. 1997; cited from earlier work
[7] = mice fed with 5% chow, averaged over 24 h; ref Kuipers et al. 2016; cited from earlier work
NIH3T3 cells [8] = assay: MTT cell viability assay; assay type: cell-based, mouse; conditions: proliferating NIH3T3 cells, 3 days incubation
Summary of the method: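 Proliferating NIH3T3 fibroblasts exposed for 3 days to rising test compound concentrations. MTT (5 mg/mL in PBS, 10 μL per 100 μL medium) incubated 3 h at 37°C, 5% CO2. Plates centrifuged, medium removed, formazan dissolved in DMSO, absorbance read at 570 nm. n = 3.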

NIH3T3 cells [9] = assay: Inhibition of hyaluronan secreted in NIH3T3 cell culture media; assay type: cell-based, mouse; conditions: for Effect on hyaluronan production (in words): NIH3T3 HA production assay; for IC50: Mus musculus, NIH3T3, 72 h, read-out: IC50 for inhibition of hyaluronan deposition in cell culture media
[10] = system: human pancreatic cancer cell (KP1-NL); conditions: fixed concentration 10 μM; ref Morohashi et al. 2006; cited from earlier work
[11] = system: Drosophila mutEt15 (I1056F/M); conditions: Drosophila line with CRISPR/Cas9 point mutation I1056F/M; ref Douris et al. 2016; cited from earlier work
Drosophila WT = conditions: wild-type Drosophila; ref Douris et al. 2016; cited from earlier work
zebrafish embryos = conditions: ref Park et al. 2019; cited from earlier work

What does the source list for `Cc1cc(=O)oc2cc(O)ccc12` [Compound 4MU, 7-hydroxy-4-methylchromen-2-one]?
IC50 (HAS2; Mus musculus, NIH3T3, read-out: IC50 for inhibition of HAS2 expression): ~250 µM; Depletion of UDP-GlcUA levels [1]: 38–95%; HA production inhibition (B16F10 cells): 50%; IC50 (Hyal1; Mus musculus, NIH3T3, read-out: Upregulated Hyal1 expression with IC50): ~250 µM; Decrease of the percentage of HA-positive area (NIH3T3 cells [2]): at least 3 times; Collagen deposition in the liver [3]: prevented collagen deposition; Reduction of hyaluronan secretion (endothelial cells): 30%; Plasma HA ([4]; CCl4-treated mice, 600 mg/kg daily per os): reduced plasma HA to near the control levels; Blood parameters, compound alone vs control group [4]: did not find any significant differences; Hepatotoxicity of compound alone (AST/ALT) [4]: no hepatotoxicity; Activated HAS3 expression at concentration over (HAS3): over 500 μM; Doubling time (NIH3T3 cells [5]; 250 μM): 38 h; Concentration from/over which doubling time increased (NIH3T3 cells [5]): ≥ 60 µM; Hyal2 expression not affected at concentrations up to (Hyal2): > 1 mM; HA synthesis in cell-free assay (in words) [6]: did not inhibit HA synthesis; Effective plasma concentration [7]: 0.89 ± 0.51 μg/mL and 5.1 ± 2.9 μM

With `Cc1cc(=O)oc2c(C)c3c(cc12)C(=O)CC1(CCCCC1)O3` [Compound IX, 6′,10′-dimethyl-3′H-spiro[cyclohexane-1,2′-pyrano[3,2-g]chromene]-4′,8′-dione] as the compound, how does the “Did not affect cell viability at concentrations up to” value (NIH3T3 cells [8]) read?
Its value is over 1 mM.

And the “Not toxic in concentrations up to (MTT)” value (NIH3T3 cells [8])?
Its value is over 0.5 mM.

And the Doubling time (NIH3T3 cells [5]; all tested concentrations)?
The Doubling time was 16.5 h.

And the “Effect on hyaluronan production (in words)” value (NIH3T3 cells [9])?
Its value is “completely abrogated inhibition of hyaluronan production”.

What does the source list for `CC(=O)c1cc2c(-c3ccccc3)cc(=O)oc2c(C)c1O` [Compound V, 6-acetyl-7-hydroxy-8-methyl-4-phenyl-2H-chromen-2-one]?
Toxicity at concentrations higher than (MTT) (NIH3T3 cells [8]): higher than 125 μM; Concentration from/over which doubling time increased (NIH3T3 cells [5]): ≥ 125 µM

With `Cc1c2c(cc3c(-c4ccccc4)cc(=O)oc13)C(=O)CC1(CCCCC1)O2` [Compound VI, 10′-methyl-6′-phenyl-3′H-spiro[cyclohexane-1,2′-pyrano[3,2-g]chromene]-4′,8′-dione] as the compound, how does the “Did not affect cell viability at concentrations up to” value (NIH3T3 cells [8]) read?
Its value is over 1 mM.

What about the “Not toxic in concentrations up to (MTT)” value (NIH3T3 cells [8]) of the same compound?
The value was over 0.5 mM.

What about the “Effect on hyaluronan production (in words)” value (NIH3T3 cells [9]) of the same compound?
Its value is “completely abrogated inhibition of hyaluronan production”.

Which “Decrease of the percentage of HA-positive area” value (NIH3T3 cells [2]) does the source give for `Cc1c2c(cc3c(-c4ccccc4)cc(=O)oc13)C(=O)CC1(CCNCC1)O2` [Compound VII, 10′-methyl-6′-phenyl-3′H-spiro[piperidine-4,2′-pyrano[3,2-g]chromene]-4′,8′-dione] here?
The value was “at least 3 times”.

What about the “Concentration from/over which doubling time increased” value (NIH3T3 cells [5]) of the same compound?
The value was “over 10 μM”.

Which “Inhibitory activity on HA production (in words)” value [10] does the source give for `COc1ccc2c(C)cc(=O)oc2c1` [II, 7-methoxy-4-methyl coumarin] here?
The value was “inactive”.

For `CCN(CC)Cc1cc2c(-c3ccccc3)cc(=O)oc2c(C)c1O` [IV, 6-((diethylamino)methyl)-7-hydroxy-8-methyl-4-phenyl-2H-chromen-2-one], which “Concentration from/over which doubling time increased” value (NIH3T3 cells [5]) is on record?
Its value is at least 500 µM.

For `CC(=O)c1cc2c(C)cc(=O)oc2c(C)c1O` [VIII, 6-acetyl-7-hydroxy-4,8-dimethyl-2H-chromen-2-one], which “Decrease of the percentage of HA-positive area” value (NIH3T3 cells [2]) is on record?
Its value is “at least 3 times”.

What about the “Toxicity at concentrations higher than (MTT)” value (NIH3T3 cells [8]) of the same compound?
The value was over 60 µM.

And the “Concentration from/over which doubling time increased” value (NIH3T3 cells [5])?
The value was over 50 µM.

With `CC(C)N1C(=O)N(c2ccccc2)CSC1=NC(C)(C)C` [buprofezin, 2-(tert-butylimino)-5-phenyl-3-(propan-2-yl)-1,3,5-thiadiazinan-4-one] as the compound, how does the “Not toxic in concentrations up to (MTT)” value (NIH3T3 cells [8]) read?
Its value is over 1 mM.

What about the “LC50 mutEt15” value [11] of the same compound?
The value was over 1000 µg/mL.

And the “LC50 WT” value (Drosophila WT)?
The value was 53.2 µg/mL (≈ 174 µM).

What about the IC50 (NIH3T3 cells [9]) of the same compound?
Its IC50 is 1.24 ± 0.87 µM.

Which results are given for `O=C(NC(=O)c1c(F)cccc1F)Nc1ccc(Cl)cc1` [diflubenzuron]?
LC50 mutEt15 [11]: > 5000 µg/mL; LC50 WT (Drosophila WT): 0.322 µg/mL (≈ 1.04 µM)

What does the source list for `CCOc1cc(C(C)(C)C)ccc1C1COC(c2c(F)cccc2F)=N1` (centres unmarked) [etoxazole, 4-(4-tert-butyl-2-ethoxyphenyl)-2-(2,6-difluorophenyl)-4,5-dihydro-1,3-oxazole]?
Upregulation of HAS2 expression (HAS2; NIH3T3 cells, 120 μM): ~1.5 times; Suppression of HAS2 expression (HAS2; NIH3T3 cells, doses higher than 120 μM): up to 80%; Hyal1 level (in words) (Hyal1; NIH3T3 cells, all tested concentrations): significantly dropped; Not toxic in concentrations up to (MTT) (NIH3T3 cells [8]): > 1 mM; αSMA level in liver homogenate (western blot) ([4]; CCl4-treated mice, 600 mg/kg daily per os, n = 5): significant reduction; Plasma HA ([4]; CCl4-treated mice, 600 mg/kg daily per os, 600 mg/kg): reduced plasma HA to near the control levels; Plasma HA ([4]; CCl4-treated mice, 600 mg/kg daily per os, listed as Etoxazole, 600 mg/kg): reduced HA production; Blood parameters, compound alone vs control group [4]: did not find any significant differences; Hepatotoxicity of compound alone (AST/ALT) [4]: no hepatotoxicity; Effect on cardiovascular development (in words) (zebrafish embryos): inhibits cardiovascular development; Inhibited HAS3 expression at concentrations higher than (HAS3): higher than 250 μM; IC50 (NIH3T3 cells [9]): 4.21 ± 3.82 µM; Level of Hyal2 (in words) (Hyal2): not affected

With `O=C(NC(=O)c1c(F)cccc1F)Nc1cc(Cl)c(OC(F)(F)C(F)C(F)(F)F)cc1Cl` (centres unmarked) [lufenuron] as the compound, how does the “LC50 mutEt15” value [11] read?
The value was 16.659 µg/mL (≈ 32.6 µM).

And the “LC50 WT” value (Drosophila WT)?
Its value is 0.148 µg/mL (≈ 0.29 µM).

With `C[C@@H]([C@H](N)C(=O)N[C@H](C(=O)O)[C@H]1O[C@@H](n2ccc(=O)[nH]c2=O)[C@H](O)[C@@H]1O)[C@H](O)c1ccc(O)cn1` [nikkomycin] as the compound, how does the “Effect on hyaluronan production (in words)” value (NIH3T3 cells [9]) read?
Its value is “ineffective”.

Which “Not toxic in concentrations up to (MTT)” value (NIH3T3 cells [8]) does the source give for `O=C(NC(=O)c1ccccc1Cl)Nc1ccc(OC(F)(F)F)cc1` [triflumuron, 2-chloro-N-[[4-(trifluoromethoxy)phenyl]carbamoyl] benzamide] here?
The value was over 1 mM.

What about the IC50 (NIH3T3 cells [9]) of the same compound?
The IC50 was 1.48 ± 1.44 µM.
